Activity calls are given as the source filed them. The rule behind the calls is not given here. Where a SMILES comes first, the peptide text is derived from it. [ ]: non-standard residue; d: D form. Arg(Me) = CNC(=N)NCCC[C@H](N)C(=O)O; d4Pal = N[C@H](Cc1ccncc1)C(=O)O; azaGly = NNC(=O)O
Key:
[1] = Mean residence time in Sprague-Dawley rat at 1 mg/kg, iv after 24 hrs by LC-MS/MS analysis; assay type: ADME, organism-based; design: dose 1 mg/kg, route intravenous; conditions: in vivo
Procedure, shortened: (§1)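 Male Crl:CD(SD) rats (3 per group) got a single intravenous dose of 1 mg/kg. Blood was drawn at 5, 10, 15 and 30 min and at 1, 2, 4, 8 and 24 h. Plasma proteins were removed with 0.2% formic acid/methanol and acetonitrile, and the supernatant was treated with 0.4% formic acid. Peptide was quantified by LC-MS. Noncompartmental parameters were derived per rat, reported as mean ± SD (n = 3).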

[2] = AUC (0 to 24 hrs) in Sprague-Dawley rat at 1 mg/kg, iv after 24 hrs by LC-MS/MS analysis; assay type: ADME, organism-based; design: time < 24 hr, dose 1 mg/kg, route intravenous; conditions: plasma; procedure, shortened: as §1
[3] = Stability of the compound in aqueous solution assessed as residual ratio at pH 3 up to 1 week by HPLC analysis relative to initial level; assay type: physicochemical
Procedure, shortened: (§2)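 Peptides in aqueous solution at pH 1.2 (JP1, containing 10% acetonitrile), 3, 5 or 7 were kept in the dark at 37 °C for up to 2 weeks. Peptide remaining was quantified from HPLC peak area, with detection at 230–280 nm. The residual ratio (stability index) was expressed relative to the time-0 amount, taken as 100%.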

KiSS-1 receptor [4] = molecular target: T1, KiSS-1 receptor (Homo sapiens, UniProt Q969F8); experiment: Displacement of radioligand from human KISS1R transfected in CHO cells; assay type: cell-based
T1 sequence (Q969F8 whole entry): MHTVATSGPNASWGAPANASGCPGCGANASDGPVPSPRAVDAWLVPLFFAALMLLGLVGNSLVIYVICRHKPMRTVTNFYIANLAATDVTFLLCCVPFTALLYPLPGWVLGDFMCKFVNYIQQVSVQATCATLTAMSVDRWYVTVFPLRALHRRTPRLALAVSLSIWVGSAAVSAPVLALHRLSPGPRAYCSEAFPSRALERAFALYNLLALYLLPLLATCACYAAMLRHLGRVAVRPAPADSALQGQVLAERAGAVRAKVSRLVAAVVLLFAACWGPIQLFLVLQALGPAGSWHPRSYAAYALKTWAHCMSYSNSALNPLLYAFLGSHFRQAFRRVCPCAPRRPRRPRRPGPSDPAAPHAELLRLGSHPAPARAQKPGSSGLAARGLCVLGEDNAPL
Procedure, shortened: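 Binding used membrane fractions prepared from CHO cells expressing recombinant human KISS1R.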

[5] = C5min in Sprague-Dawley rat at 1 mg/kg, iv after 5 mins by LC-MS/MS analysis; conditions: in vivo, read-out: Cmin
[6] = Total clearance in Sprague-Dawley rat at 1 mg/kg, iv after 24 hrs by LC-MS/MS analysis; assay type: ADME, organism-based; design: dose 1 mg/kg, route intravenous; conditions: in vivo; procedure, shortened: as §1
Rattus norvegicus [7] = experiment: Testosterone-suppressive activity in Crl:CD(SD) rat assessed as plasma testosterone level below the limit of detection at 10 to 100 pmol/hr, sc continuous administration through osmotic pumps measured up to 1 week by RIA; assay type: functional, organism-based
Procedure, shortened: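 Peptide in 50% DMSO was diluted in distilled water to 10, 30 or 100 μM pump solutions, giving 10–100 pmol/h by subcutaneous ALZET osmotic pump in male Crl:CD(SD) rats (n = 5). Vehicle served as control. Plasma testosterone was measured by RIA after 1 or 4 weeks, with values below 0.04 ng/mL set to 0.04. Results are mean ± SD of five rats, tested by one-tailed Shirley–Williams test versus vehicle.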

[8] = Stability of the compound in aqueous solution assessed as residual ratio at pH 3 up to 2 weeks by HPLC analysis relative to initial level; assay type: physicochemical; procedure, shortened: as §2
[9] = Stability of the compound in aqueous solution assessed as residual ratio at pH 5 up to 1 week by HPLC analysis relative to initial level; assay type: physicochemical; procedure, shortened: as §2
[10] = Bioavailability in Sprague-Dawley rat at 1 mg/kg, sc after 24 hrs by LC-MS/MS analysis; assay type: ADME, organism-based; conditions: in vivo
Procedure, shortened: (§3)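 Single subcutaneous dose of 1 mg/kg in male Crl:CD(SD) rats, n = 3 per group. Blood was sampled from 5 min to 24 h (5, 10, 15, 30 min; 1, 2, 4, 8, 24 h). Plasma was deproteinized with formic acid/methanol and acetonitrile, and peptide levels were measured by LC-MS. Noncompartmental analysis per animal gave Cmax, Tmax, AUC0-24h, MRT and BA; values are mean ± SD (n = 3).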

[11] = Stability of the compound in aqueous solution assessed as residual ratio at pH 7 up to 1 week by HPLC analysis relative to initial level; assay type: physicochemical; procedure, shortened: as §2
Rattus norvegicus [12] = experiment: Testosterone-suppressive activity in Crl:CD(SD) rat assessed as number of animal with plasma testosterone level below the limit of detection at 0.03 mol/hr, sc through osmotic pumps measured after 6 days by RIA; assay type: functional
Rattus norvegicus [13] = experiment: Testosterone-suppressive activity in Crl:CD(SD) rat assessed as number of animal with plasma testosterone level below the limit of detection at 0.05 mol/hr, sc through osmotic pumps measured after 6 days by RIA; assay type: functional
[14] = AUC (0 to 24 hrs) in Sprague-Dawley rat at 1 mg/kg, sc after 24 hrs by LC-MS/MS analysis; assay type: ADME, organism-based; design: time < 24 hr, dose 1 mg/kg, route subcutaneous; conditions: plasma; procedure, shortened: as §3
[15] = Mean residence time in Sprague-Dawley rat at 1 mg/kg, sc after 24 hrs by LC-MS/MS analysis; assay type: ADME, organism-based; design: dose 1 mg/kg, route subcutaneous; conditions: in vivo; procedure, shortened: as §3
KiSS-1 receptor [16] = molecular target: T2, KiSS-1 receptor (Rattus norvegicus, UniProt Q924U1); experiment: Agonist activity at rat KISS1R transfected in CHO cells assessed as intracellular calcium flux after 24 hrs by functional FLIPR assay; assay type: cell-based
T2 sequence (Q924U1 whole entry): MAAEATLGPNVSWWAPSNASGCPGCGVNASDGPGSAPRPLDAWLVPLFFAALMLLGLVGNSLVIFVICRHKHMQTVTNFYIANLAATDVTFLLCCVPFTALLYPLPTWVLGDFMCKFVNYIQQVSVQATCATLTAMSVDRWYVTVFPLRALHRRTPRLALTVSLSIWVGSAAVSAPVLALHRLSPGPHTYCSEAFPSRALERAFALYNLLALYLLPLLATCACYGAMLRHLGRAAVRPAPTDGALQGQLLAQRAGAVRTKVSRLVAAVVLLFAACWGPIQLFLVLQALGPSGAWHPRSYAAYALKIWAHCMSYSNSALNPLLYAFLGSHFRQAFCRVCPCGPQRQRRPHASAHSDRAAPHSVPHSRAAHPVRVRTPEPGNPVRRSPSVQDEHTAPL

[17] = Stability of the compound in aqueous solution (JP1) assessed as residual ratio at pH 1.2 up to 2 weeks by HPLC analysis relative to initial level; assay type: physicochemical; procedure, shortened: as §2
Rattus norvegicus [18] = experiment: Testosterone-suppressive activity in Crl:CD(SD) rat assessed as number of animal with plasma testosterone level below the limit of detection […], sc through osmotic pumps measured after 6 days by RIA; assay type: functional
KiSS-1 receptor [19] = molecular target: T1, KiSS-1 receptor; experiment: Agonist activity at human KISS1R transfected in CHO cells assessed as intracellular calcium flux after 24 hrs by functional FLIPR assay; assay type: cell-based
Procedure, shortened: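 CHO cells stably expressing human KISS1R were seeded at 15 000 cells/mL, cultured 24 h, then loaded with fluo-3 for 1 h at 37 °C in HBSS/HEPES (pH 7.4) with probenecid and FBS. Cells were washed in HBSS with 2.5 mM probenecid. Peptides came from 1 mM DMSO stocks diluted in buffer containing probenecid, 0.2% BSA and 0.1% CHAPS. Fluorescence was recorded on FLIPR for 3 min; peak counts over 0–180 s gave agonist activity.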

[20] = Stability of the compound in aqueous solution (JP1) assessed as residual ratio at pH 1.2 up to 1 week by HPLC analysis relative to initial level; assay type: physicochemical; procedure, shortened: as §2
KiSS-1 receptor [21] = molecular target: T2, KiSS-1 receptor; experiment: Displacement of radioligand from rat KISS1R transfected in CHO cells; assay type: cell-based
[22] = Cmax in Sprague-Dawley rat at 1 mg/kg, sc after 24 hrs by LC-MS/MS analysis; assay type: ADME, organism-based; design: dose 1 mg/kg, route subcutaneous; conditions: in vivo; procedure, shortened: as §3
[23] = Volume of distribution at steady state in Sprague-Dawley rat at 1 mg/kg, iv after 24 hrs by LC-MS/MS analysis; assay type: ADME, organism-based; design: dose 1 mg/kg, route intravenous; conditions: in vivo, read-out: Vdss; procedure, shortened: as §1
[24] = Stability of the compound in aqueous solution assessed as residual ratio at pH 5 up to 2 weeks by HPLC analysis relative to initial level; assay type: physicochemical; procedure, shortened: as §2
[25] = Tmax in Sprague-Dawley rat at 1 mg/kg, sc after 24 hrs by LC-MS/MS analysis; assay type: ADME, organism-based; design: dose 1 mg/kg, route subcutaneous; conditions: in vivo; procedure, shortened: as §3
[26] = Stability of the compound in aqueous solution assessed as residual ratio at pH 7 up to 2 weeks by HPLC analysis relative to initial level; assay type: physicochemical; procedure, shortened: as §2
Rattus norvegicus [27] = experiment: Testosterone-suppressive activity in Crl:CD(SD) rat assessed as number of animal with plasma testosterone level below the limit of detection at 0.3 nmol/hr, sc through osmotic pumps measured after 6 days by RIA; assay type: functional
Procedure, shortened: (§4)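 Peptide was dissolved in distilled water or 50% DMSO as 0.1–2 mM pump solutions and delivered by ALZET osmotic pumps implanted subcutaneously in the back of 9-week-old male Crl:CD(SD) rats (n = 5) under ether. Controls received distilled-water pumps. After 6 days, rats were decapitated and plasma was recovered with aprotinin/EDTA. Testosterone was measured by RIA, and the number of rats below the detection limit (0.04 ng/mL) was counted.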

Rattus norvegicus [28] = experiment: Testosterone-suppressive activity in Crl:CD(SD) rat assessed as number of animal with plasma testosterone level below the limit of detection at 0.5 nmol/hr, sc through osmotic pumps measured after 6 days by RIA; assay type: functional; procedure, shortened: as §4
Rattus norvegicus [29] = experiment: Testosterone-suppressive activity in Crl:CD(SD) rat assessed as number of animal with plasma testosterone level below the limit of detection at 2 nmol/hr, sc through osmotic pumps measured after 6 days by RIA; assay type: functional; procedure, shortened: as §4
Rattus norvegicus [30] = experiment: Testosterone-suppressive activity in Crl:CD(SD) rat assessed as number of animal with plasma testosterone level below the limit of detection at 0.1 nmol/hr, sc through osmotic pumps measured after 6 days by RIA; assay type: functional; procedure, shortened: as §4

Row | Structure (SMILES) | MRT [1] | AUC(0-t) at 24 h [2] | remaining at 168 h [3] | Ki (KiSS-1 receptor [4]) | concentration at 5 min [5] | clearance [6] | remaining at 336 h [8] | remaining at 168 h [9] | remaining at 168 h [11] | AUC(0-t) at 24 h [14] | MRT [15] | EC50 (KiSS-1 receptor [16]) | remaining at 336 h [17] | EC50 (KiSS-1 receptor [19]) | remaining at 168 h [20] | Cmax [22] | Vd [23] | remaining at 336 h [24] | Tmax [25] | remaining at 336 h [26] | also measured
1 | CNC(=N)NCCC[C@H](NC(=O)[C@H](CC(C)C)NC(=O)NNC(=O)[C@H](Cc1ccccc1)NC(=O)[C@@H](NC(=O)[C@H](CC(N)=O)NC(=O)[C@@H](Cc1c[nH]c2ccccc12)NC(=O)[C@@H](Cc1ccc(O)cc1)NC(C)=O)[C@@H](C)O)C(=O)N[C@@H](Cc1ccccc1)C(N)=O | 26.4 min | 497 ng·h/mL | 97.5% | 38 pM | 1450 ng/mL | 34.5 mL/min/kg | 95% | 98.1% | 84.5% | 144 ng·h/mL | 52.8 min | 3900 pM | 22.3% | 940 pM | 50.6% | 114 ng/mL | 0.896 L/kg | 96.3% | 25.2 min | 67.6% | inhibition (Rattus norvegicus [7]): Active; bioavailability [10]: 28.9%; Activity (Rattus norvegicus [12]): 4%; Activity (Rattus norvegicus [13]): 5%; Activity (Rattus norvegicus [18]): 0 animals; Ki (KiSS-1 receptor [21]): 87 pM
2 | CNC(=N)NCCC[C@H](NC(=O)[C@H](CC(C)C)NC(=O)NNC(=O)[C@H](Cc1ccccc1)NC(=O)[C@H](CO)NC(=O)[C@H](CC(N)=O)NC(=O)[C@@H](Cc1ccncc1)NC(=O)[C@H](N)Cc1ccc(O)cc1)C(=O)N[C@@H](Cc1ccccc1)C(N)=O [KISS1-305] (H-[dY][d4Pal]NSF[azaGly]L[Arg(Me)]F-NH2) | 22.8 min | 239 ng·h/mL | 99.4% | 110 pM | 969 ng/mL | 69.9 mL/min/kg | 100% | 94.8% | 54.9% | 96 ng·h/mL | 36.6 min | 10000 pM | 32.8% | 2600 pM | 60.3% | 145 ng/mL | 1.58 L/kg | 91.2% | 8.4 min | 28% | Activity (Rattus norvegicus [27]): 0%; Activity (Rattus norvegicus [28]): 60%; Activity (Rattus norvegicus [29]): 100%; Ki (KiSS-1 receptor [21]): 140 pM; Activity (Rattus norvegicus [30]): 0 rats (n = 5)
3 | CNC(=N)NCCC[C@H](NC(=O)[C@H](CC(C)C)NC(=O)NNC(=O)[C@H](Cc1ccccc1)NC(=O)[C@@H](NC(=O)[C@H](CC(N)=O)NC(=O)[C@@H](Cc1c[nH]c2ccccc12)NC(=O)[C@H](N)Cc1ccc(O)cc1)[C@@H](C)O)C(=O)N[C@@H](Cc1c[nH]c2ccccc12)C(N)=O | 43.8 min | 503 ng·h/mL | 98.7% | 36 pM | 1440 ng/mL | 33.3 mL/min/kg | 98.2% | 98.8% | 84.9% | 46 ng·h/mL | 52.8 min | 4100 pM | 39.1% | 1000 pM | 64.9% | 47 ng/mL | 1.46 L/kg | 96.5% | 11.4 min | 72.8% | Activity (Rattus norvegicus [27]): 60%; bioavailability [10]: 9.2%; Activity (Rattus norvegicus [28]): 60%; Activity (Rattus norvegicus [29]): 100%; Activity (Rattus norvegicus [30]): 0 rats (n = 5)

— ChEMBL document CHEMBL3352485 (J Med Chem, 2014)
